From ChEMBL document CHEMBL1152560, “Substituted 2-arylbenzothiazoles as kinase inhibitors: hit-to-lead optimization” (Bioorg Med Chem, 2009)

Tests used:
[1] = biological target: Tyrosine-protein kinase Fes/Fps (Homo sapiens) (UniProt P07332); assay: Residual activity of FES at 1 uM by microplate scintillation counting
[2] = biological target: Angiopoietin-1 receptor (Homo sapiens, UniProt Q02763); assay: Residual activity of TIE2 at 1 uM by microplate scintillation counting
[3] = biological target: Casein kinase I isoform alpha (Homo sapiens) (UniProt P48729); assay: Residual activity of CK1alpha1 at 10 uM by microplate scintillation counting
[4] = biological target: Interferon-induced, double-stranded RNA-activated protein kinase (Homo sapiens) (UniProt P19525); assay: Residual activity of EIF2AK2 at 0.1 uM by microplate scintillation counting
[5] = biological target: RAC-alpha serine/threonine-protein kinase (Homo sapiens) (UniProt P31749); assay: Residual activity of AKT1 at 10 uM by microplate scintillation counting
[6] = biological target: T1, Tyrosine-protein kinase Tec (Homo sapiens) (UniProt P42680); assay: Residual activity of TEC at 0.1 uM by microplate scintillation counting
T1 sequence (whole entry): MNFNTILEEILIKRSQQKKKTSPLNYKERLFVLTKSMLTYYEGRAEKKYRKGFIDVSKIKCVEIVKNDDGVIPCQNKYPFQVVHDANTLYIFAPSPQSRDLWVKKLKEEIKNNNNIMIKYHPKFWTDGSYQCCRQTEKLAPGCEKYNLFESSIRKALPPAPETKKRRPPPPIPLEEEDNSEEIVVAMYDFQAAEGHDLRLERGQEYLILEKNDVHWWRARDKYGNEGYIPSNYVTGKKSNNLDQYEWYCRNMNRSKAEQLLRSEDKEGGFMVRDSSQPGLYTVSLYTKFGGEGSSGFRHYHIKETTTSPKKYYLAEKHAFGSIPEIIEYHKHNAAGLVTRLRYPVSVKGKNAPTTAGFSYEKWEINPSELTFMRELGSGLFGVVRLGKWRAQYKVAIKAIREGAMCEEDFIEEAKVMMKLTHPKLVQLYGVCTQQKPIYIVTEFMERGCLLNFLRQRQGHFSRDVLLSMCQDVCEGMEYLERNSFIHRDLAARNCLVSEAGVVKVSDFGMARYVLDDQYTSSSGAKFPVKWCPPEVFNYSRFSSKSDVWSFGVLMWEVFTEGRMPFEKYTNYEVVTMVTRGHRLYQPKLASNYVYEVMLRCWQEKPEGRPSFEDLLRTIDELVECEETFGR

[7] = biological target: Hepatocyte growth factor receptor (Homo sapiens) (UniProt P08581); assay: Residual activity of MET at 1 uM by microplate scintillation counting
[8] = biological target: Tyrosine-protein kinase Fes/Fps (Homo sapiens) (UniProt P07332); assay: Residual activity of FES at 0.1 uM by microplate scintillation counting
[9] = biological target: Cyclin-dependent kinase 5/CDK5 activator 1 (Homo sapiens) (UniProt Q00535+Q15078); assay: Residual activity of CDK5/p25NCK at 1 uM by microplate scintillation counting; assay type: protein-complex assay
[10] = biological target: Leukocyte tyrosine kinase receptor (Homo sapiens) (UniProt P29376); assay: Residual activity of LTK at 0.1 uM by microplate scintillation counting
[11] = biological target: Protein-tyrosine kinase 6 (Homo sapiens) (UniProt Q13882); assay: Residual activity of BRK at 10 uM by microplate scintillation counting
[12] = biological target: Ribosomal protein S6 kinase alpha-3 (Homo sapiens) (UniProt P51812); assay: Residual activity of RPS6KA3 at 10 uM by microplate scintillation counting
[13] = biological target: Macrophage colony-stimulating factor 1 receptor (Homo sapiens) (UniProt P07333); assay: Residual activity of CSF1R at 1 uM by microplate scintillation counting
[14] = biological target: Serine/threonine-protein kinase PAK 3 (Homo sapiens) (UniProt O75914); assay: Residual activity of PAK3 at 10 uM by microplate scintillation counting
[15] = biological target: Serine/threonine-protein kinase PAK 1 (Homo sapiens) (UniProt Q13153); assay: Residual activity of PAK1 at 10 uM by microplate scintillation counting
[16] = biological target: Aurora kinase B (Homo sapiens, UniProt Q96GD4); assay: Residual activity of Aurora-B at 1 uM by microplate scintillation counting
[17] = biological target: Serine/threonine-protein kinase SIK2 (Homo sapiens) (UniProt Q9H0K1); assay: Residual activity of SNF1LK2 at 0.1 uM by microplate scintillation counting
[18] = biological target: Casein kinase I isoform gamma-1 (Homo sapiens) (UniProt Q9HCP0); assay: Residual activity of CK1gamma1 at 1 uM by microplate scintillation counting
[19] = biological target: LIM domain kinase 1 (Homo sapiens) (UniProt P53667); assay: Residual activity of LIMK1 at 0.1 uM by microplate scintillation counting
[20] = biological target: Serine/threonine-protein kinase Nek6 (Homo sapiens) (UniProt Q9HC98); assay: Residual activity of NEK6 at 0.1 uM by microplate scintillation counting
[21] = biological target: Calcium/calmodulin-dependent protein kinase type 1D (Homo sapiens) (UniProt Q8IU85); assay: Residual activity of CAMK1D at 0.1 uM by microplate scintillation counting
[22] = biological target: Serine/threonine-protein kinase N1 (Homo sapiens) (UniProt Q16512); assay: Residual activity of PRK1 at 10 uM by microplate scintillation counting
[23] = biological target: T2, Interleukin-1 receptor-associated kinase 4 (Homo sapiens) (UniProt Q9NWZ3); assay: Residual activity of IRAK4 at 10 uM by microplate scintillation counting
T2 sequence (whole entry): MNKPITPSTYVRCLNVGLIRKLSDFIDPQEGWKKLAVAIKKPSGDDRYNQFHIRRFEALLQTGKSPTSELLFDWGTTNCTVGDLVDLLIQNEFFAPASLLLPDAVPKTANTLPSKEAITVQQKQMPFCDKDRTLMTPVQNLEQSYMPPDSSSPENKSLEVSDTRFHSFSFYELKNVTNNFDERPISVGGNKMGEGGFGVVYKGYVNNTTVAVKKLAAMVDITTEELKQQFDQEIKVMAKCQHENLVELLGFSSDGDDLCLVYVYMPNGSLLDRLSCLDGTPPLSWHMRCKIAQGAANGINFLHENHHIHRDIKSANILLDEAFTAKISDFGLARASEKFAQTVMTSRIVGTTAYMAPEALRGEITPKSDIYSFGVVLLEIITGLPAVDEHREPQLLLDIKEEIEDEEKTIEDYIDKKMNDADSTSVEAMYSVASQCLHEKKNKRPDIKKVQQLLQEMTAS

[24] = system: Fibroblast growth factor receptor 1 (Homo sapiens), P11362 [V561M]; assay: Residual activity of FGFR1 V561M mutant at 1 uM by microplate scintillation counting
[25] = biological target: Cyclin-dependent kinase 16 (Homo sapiens) (UniProt Q00536); assay: Residual activity of PCTAIRE1 at 10 uM by microplate scintillation counting
[26] = biological target: Platelet-derived growth factor receptor beta (Homo sapiens, UniProt P09619); assay: Inhibition of PDGFRbeta by microplate scintillation counting
Method in brief: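 Substrates: tetra(LRRWSLG) for Aurora A/B; poly(Ala,Glu,Lys,Tyr)6:2:5:1 for PDGFRβ; poly(Glu,Tyr)4:1 for TIE2 and VEGFR2. Stopped with 2% H3PO4.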

Aurora kinase B, sequence (Q96GD4 whole entry): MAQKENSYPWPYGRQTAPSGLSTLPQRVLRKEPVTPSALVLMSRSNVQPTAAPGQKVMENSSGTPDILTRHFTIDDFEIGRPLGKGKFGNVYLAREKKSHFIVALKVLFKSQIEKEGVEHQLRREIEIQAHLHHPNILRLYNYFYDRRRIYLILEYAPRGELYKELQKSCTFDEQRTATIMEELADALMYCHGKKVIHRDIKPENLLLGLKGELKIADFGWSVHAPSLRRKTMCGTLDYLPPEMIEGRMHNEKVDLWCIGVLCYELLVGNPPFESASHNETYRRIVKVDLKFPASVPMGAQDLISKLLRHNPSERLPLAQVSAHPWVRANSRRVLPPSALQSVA
Ribosomal protein S6 kinase alpha-3 (Homo sapiens), sequence (P51812 whole entry): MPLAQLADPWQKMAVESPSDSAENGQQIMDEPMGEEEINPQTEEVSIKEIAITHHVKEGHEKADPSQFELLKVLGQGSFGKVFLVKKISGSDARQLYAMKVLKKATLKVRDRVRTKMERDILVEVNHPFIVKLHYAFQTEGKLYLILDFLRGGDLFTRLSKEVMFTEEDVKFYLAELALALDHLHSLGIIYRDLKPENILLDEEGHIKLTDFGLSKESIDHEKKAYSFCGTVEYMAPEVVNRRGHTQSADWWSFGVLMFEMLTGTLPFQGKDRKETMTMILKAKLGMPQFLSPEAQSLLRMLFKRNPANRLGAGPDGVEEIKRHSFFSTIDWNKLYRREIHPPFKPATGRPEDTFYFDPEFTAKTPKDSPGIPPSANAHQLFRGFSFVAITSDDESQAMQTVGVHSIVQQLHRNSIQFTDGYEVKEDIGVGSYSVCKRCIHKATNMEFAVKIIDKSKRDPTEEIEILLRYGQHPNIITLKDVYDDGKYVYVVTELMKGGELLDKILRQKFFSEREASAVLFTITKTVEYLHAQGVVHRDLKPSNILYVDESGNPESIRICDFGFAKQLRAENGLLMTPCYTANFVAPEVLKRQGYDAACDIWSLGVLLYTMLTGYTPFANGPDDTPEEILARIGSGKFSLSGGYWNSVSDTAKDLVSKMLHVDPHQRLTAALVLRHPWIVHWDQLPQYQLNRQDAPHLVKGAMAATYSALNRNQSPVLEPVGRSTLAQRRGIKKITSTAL
Casein kinase I isoform gamma-1 (Homo sapiens), sequence (Q9HCP0 whole entry, looked up, the tested form may be a part, canonical isoform): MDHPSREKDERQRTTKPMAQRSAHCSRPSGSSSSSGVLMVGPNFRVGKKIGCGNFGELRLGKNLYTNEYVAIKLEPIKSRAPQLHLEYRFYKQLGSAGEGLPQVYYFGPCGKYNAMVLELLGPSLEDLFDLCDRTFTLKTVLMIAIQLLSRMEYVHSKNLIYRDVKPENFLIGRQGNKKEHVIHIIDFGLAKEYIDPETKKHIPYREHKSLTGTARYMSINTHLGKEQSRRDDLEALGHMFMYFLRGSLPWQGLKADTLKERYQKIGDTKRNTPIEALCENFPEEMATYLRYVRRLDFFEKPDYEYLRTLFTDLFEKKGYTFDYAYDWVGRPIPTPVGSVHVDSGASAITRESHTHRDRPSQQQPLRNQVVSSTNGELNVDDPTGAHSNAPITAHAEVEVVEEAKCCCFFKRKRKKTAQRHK
Angiopoietin-1 receptor, sequence (Q02763 whole entry, canonical isoform): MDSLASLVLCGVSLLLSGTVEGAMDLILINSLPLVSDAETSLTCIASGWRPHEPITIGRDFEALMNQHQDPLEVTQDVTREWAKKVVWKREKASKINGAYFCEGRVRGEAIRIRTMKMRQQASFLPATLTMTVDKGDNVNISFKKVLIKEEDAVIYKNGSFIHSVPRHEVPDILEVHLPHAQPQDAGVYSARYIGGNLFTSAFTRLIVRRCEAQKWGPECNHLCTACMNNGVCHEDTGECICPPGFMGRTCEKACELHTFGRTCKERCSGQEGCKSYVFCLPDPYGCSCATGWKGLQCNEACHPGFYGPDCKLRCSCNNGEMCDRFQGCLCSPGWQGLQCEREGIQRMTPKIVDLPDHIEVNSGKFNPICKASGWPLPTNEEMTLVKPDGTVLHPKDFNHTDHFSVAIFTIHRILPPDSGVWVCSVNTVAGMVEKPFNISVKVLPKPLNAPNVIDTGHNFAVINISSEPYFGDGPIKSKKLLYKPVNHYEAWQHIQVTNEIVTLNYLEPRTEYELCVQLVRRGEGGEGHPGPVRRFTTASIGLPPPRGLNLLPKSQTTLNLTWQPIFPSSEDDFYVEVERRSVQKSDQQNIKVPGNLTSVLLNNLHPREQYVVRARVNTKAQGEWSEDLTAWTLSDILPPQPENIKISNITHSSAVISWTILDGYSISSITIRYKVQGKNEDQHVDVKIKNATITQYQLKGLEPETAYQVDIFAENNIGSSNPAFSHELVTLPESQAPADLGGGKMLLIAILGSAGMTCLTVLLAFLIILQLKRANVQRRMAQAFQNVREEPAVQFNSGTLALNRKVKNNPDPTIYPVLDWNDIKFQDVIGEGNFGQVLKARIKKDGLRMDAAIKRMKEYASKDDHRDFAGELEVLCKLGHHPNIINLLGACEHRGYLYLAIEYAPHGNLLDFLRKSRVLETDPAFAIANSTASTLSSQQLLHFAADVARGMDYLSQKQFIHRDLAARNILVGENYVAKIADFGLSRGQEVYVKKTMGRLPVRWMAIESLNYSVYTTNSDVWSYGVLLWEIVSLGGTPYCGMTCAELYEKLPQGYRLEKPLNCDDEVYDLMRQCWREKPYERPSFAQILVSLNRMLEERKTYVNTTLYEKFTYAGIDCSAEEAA
LIM domain kinase 1 (Homo sapiens), sequence (P53667 whole entry, looked up, the tested form may be a part): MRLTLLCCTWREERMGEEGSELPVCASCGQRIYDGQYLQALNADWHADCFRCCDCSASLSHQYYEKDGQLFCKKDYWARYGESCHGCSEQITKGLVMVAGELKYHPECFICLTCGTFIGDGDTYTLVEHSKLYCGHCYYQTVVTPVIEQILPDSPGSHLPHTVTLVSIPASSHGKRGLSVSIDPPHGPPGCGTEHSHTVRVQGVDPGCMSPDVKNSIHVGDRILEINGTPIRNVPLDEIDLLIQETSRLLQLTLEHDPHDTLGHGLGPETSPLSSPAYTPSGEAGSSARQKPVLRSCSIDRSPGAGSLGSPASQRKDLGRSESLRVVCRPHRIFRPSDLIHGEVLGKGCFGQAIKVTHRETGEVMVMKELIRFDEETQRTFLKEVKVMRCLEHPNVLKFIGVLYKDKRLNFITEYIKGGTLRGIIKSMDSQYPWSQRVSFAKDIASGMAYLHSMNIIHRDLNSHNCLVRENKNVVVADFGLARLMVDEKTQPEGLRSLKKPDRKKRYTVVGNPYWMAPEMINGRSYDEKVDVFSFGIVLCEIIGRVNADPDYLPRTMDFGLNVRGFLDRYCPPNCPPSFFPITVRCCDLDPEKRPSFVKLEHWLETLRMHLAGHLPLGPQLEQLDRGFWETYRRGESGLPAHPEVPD
Cyclin-dependent kinase 16 (Homo sapiens), sequence (Q00536 whole entry): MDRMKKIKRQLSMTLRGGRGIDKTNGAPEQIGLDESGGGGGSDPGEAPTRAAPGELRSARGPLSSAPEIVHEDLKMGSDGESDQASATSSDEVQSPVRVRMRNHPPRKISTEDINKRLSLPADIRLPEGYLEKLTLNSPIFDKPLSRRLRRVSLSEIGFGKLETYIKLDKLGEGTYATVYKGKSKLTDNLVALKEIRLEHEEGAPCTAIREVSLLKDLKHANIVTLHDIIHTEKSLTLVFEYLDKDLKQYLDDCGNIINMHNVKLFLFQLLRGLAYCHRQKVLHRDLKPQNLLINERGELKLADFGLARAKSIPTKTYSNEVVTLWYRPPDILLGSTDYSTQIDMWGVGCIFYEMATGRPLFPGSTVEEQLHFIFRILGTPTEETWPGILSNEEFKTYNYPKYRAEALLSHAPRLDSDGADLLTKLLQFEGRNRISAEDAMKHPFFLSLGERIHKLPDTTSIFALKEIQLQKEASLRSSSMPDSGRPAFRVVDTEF
Interferon-induced, double-stranded RNA-activated protein kinase (Homo sapiens), sequence (P19525 whole entry): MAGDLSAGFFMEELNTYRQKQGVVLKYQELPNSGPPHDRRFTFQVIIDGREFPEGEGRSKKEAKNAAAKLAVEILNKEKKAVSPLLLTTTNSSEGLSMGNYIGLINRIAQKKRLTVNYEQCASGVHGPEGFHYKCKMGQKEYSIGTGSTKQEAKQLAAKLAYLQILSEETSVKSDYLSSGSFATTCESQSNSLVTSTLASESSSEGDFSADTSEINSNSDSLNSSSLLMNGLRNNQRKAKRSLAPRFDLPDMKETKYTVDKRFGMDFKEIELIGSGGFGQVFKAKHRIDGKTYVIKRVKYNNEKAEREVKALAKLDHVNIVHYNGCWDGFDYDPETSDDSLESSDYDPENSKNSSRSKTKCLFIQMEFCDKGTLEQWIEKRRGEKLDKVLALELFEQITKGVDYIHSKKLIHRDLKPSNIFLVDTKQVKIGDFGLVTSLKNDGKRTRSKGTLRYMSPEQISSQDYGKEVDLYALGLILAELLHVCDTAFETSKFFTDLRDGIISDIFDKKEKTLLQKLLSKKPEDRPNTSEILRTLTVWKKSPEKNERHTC
Protein-tyrosine kinase 6 (Homo sapiens), sequence (Q13882 whole entry, looked up): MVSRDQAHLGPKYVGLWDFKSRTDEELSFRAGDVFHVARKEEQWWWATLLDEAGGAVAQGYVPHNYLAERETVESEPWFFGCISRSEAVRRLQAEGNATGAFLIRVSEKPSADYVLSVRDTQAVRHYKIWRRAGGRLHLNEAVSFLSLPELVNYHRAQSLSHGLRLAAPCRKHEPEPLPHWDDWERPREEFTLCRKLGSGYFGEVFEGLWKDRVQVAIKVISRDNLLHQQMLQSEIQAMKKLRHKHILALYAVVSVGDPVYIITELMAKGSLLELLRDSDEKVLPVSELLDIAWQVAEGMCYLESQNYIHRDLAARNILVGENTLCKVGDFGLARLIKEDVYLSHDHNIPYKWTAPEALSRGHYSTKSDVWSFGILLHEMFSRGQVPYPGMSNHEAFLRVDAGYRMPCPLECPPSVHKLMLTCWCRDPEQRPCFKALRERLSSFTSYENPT

Row | SMILES | residual activity [1] | residual activity [2] | residual activity [3] | residual activity [4] | residual activity [5] | residual activity [6] | residual activity [7] | residual activity [8] | residual activity [9] | residual activity [10] | residual activity [11] | residual activity [12] | residual activity [13] | residual activity [14] | residual activity [15] | residual activity [16] | residual activity [17] | residual activity [18] | residual activity [19] | residual activity [20] | further results
1 | COc1cc2c(Oc3ccc(-c4nc5ccccc5s4)cc3)ncnc2cc1OCCCN1CCN(C)CC1 | 105% | 22% | 155% | 70% | 120% | 105% | 59% | 102% | 82% | 82% | 1% | 50% | 118% | 43% | 68% | 18% | 93% | 112% | 68% | 93% | residual activity [21]: 88%; residual activity [22]: 83%; residual activity [23]: 36%; residual activity [24]: 103%; residual activity [25]: 163%; IC50 [26]: 3.5 µM
2 | COc1cc2c(Oc3ccc(-c4nc5ccccc5s4)cc3)ncnc2cc1OCCCN1CCCC1 | 123% | 23% | 139% | 82% | 87% | 98% | 74% | 107% | 87% | 99% | 0% | 58% | 112% | 56% | 69% | 24% | 80% | 97% | 76% | 93% | residual activity [21]: 101%; residual activity [22]: 68%; residual activity [23]: 26%; residual activity [24]: 102%; residual activity [25]: 126%; IC50 [26]: 7.7 µM
3 | COc1cc2c(Oc3ccc(-c4nc5ccccc5s4)cc3F)ncnc2cc1OCCCN1CCN(C)CC1 | 112% | 16% | 144% | 95% | 105% | 96% | 53% | 101% | 89% | 101% | 0% | 36% | 105% | 39% | 57% | 20% | 88% | 110% | 77% | 98% | residual activity [21]: 104%; residual activity [22]: 91%; residual activity [23]: 34%; residual activity [24]: 93%; residual activity [25]: 153%; IC50 [26]: 6.1 µM
